Results on 52 compounds are retold here after ChEMBL document CHEMBL1130101, “A virtual screening approach applied to the search for trypanothione reductase inhibitors” (J Med Chem, 1997).

Assay [1] addresses Trypanothione reductase (Trypanosoma cruzi) (UniProt P28593). Nature of the assay: Natural log of the value in (uM) of inhibition constant was tested against Trypanothione Reductase.
For assay [2] the target is unchanged. Nature of the assay: Percent Inhibition of trypanothione reductase activity at 28.5 uM concentration. An outline of the steps: (§1)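 TR-catalysed reduction of trypanothione disulfide; the reaction rate was measured without inhibitor (r0) and with inhibitor (rinh). Percent inhibition = (r0 − rinh)/r0 × 100. Measured percentages carry an error of about 10%.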
For assay [3] the target is unchanged. Nature of the assay: Percent Inhibition of trypanothione reductase activity at 5.7 uM concentration. The method in brief:
as §1

Assay [4] has the same target. In words: Percent Inhibition of trypanothione reductase activity at 57 uM concentration. An outline of the steps: as §1

Chain of Trypanothione reductase (Trypanosoma cruzi) (P28593 whole entry, looked up): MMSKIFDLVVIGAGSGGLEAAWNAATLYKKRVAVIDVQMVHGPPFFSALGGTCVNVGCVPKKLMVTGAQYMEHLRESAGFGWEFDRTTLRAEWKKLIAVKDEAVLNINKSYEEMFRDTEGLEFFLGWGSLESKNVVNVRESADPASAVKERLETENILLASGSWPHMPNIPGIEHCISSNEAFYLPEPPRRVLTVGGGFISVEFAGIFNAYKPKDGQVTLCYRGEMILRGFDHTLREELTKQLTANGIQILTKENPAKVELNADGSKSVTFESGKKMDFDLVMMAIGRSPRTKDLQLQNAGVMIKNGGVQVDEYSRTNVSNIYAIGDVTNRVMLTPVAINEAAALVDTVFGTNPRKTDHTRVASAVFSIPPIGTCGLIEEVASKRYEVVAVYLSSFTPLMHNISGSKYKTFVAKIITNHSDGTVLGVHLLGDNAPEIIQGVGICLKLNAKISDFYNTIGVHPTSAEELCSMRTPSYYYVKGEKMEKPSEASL

In turn, `CN(C)CCNc1cc(Cl)ccc1Sc1ccccc1` displayed a Natural log of inhibition constant (Ki in uM) in assay [1] of 4.38.

By inhibition is commonly meant the share of the control response that was lost under treatment. Low values mean a weak effect, high ones a strong effect. For the compound `COc1cc(CC2NCCc3c2[nH]c2ccccc32)ccc1O` (stereo not drawn), the inhibition stood at 13% in assay [2], 0% in assay [3] and 27% in assay [4].

`COc1ccc(/C=C/C(=O)NCCCNCCCCN)cc1` displayed a Natural log of inhibition constant (Ki in uM) in assay [1] of 5.6.

As for `CN(C)CCCC(CN)(c1ccccc1)c1ccccc1`, the inhibition in assay [2] was determined as 9%; in assay [3], 0%; in assay [4], 36%.

On to `C[C@@H]1CN(CCCn2c3ccccc3c3ccccc32)C[C@H](C)N1`, for which the inhibition turned out to be 15% in assay [2], 10% in assay [3] and 23% in assay [4].

In the case of `c1ccc(Sc2ccccc2NCCCN2CCCC2)cc1`, the Natural log of inhibition constant (Ki in uM) in assay [1] worked out at 4.73.

With `CN1CCN(CCCNc2cc(Cl)ccc2Sc2ccc(Cl)cc2)CC1`, the Natural log of inhibition constant (Ki in uM) in assay [1] was found to be 4.04.

`CN1CCN(CCNc2cc(Cl)ccc2Sc2ccc(Cl)cc2)CC1` returned a Natural log of inhibition constant (Ki in uM) in assay [1] of 3.85.

Consider `NCc1ccccc1Sc1ccccc1CO`, for which the inhibition in assay [2] was found to be 0%; in assay [3] it was 0%; in assay [4], 31%.

In assay [1], `NCCCNCCCCNCCCNC(=O)CCc1ccc(O)c(O)c1` displayed a Natural log of inhibition constant (Ki in uM) of 4.44.

For the compound `NCCCCNCCCNC(=O)CCc1ccc(O)c(O)c1`, the Natural log of inhibition constant (Ki in uM) in assay [1] stood at 4.68.

In turn, `Clc1ccc(Sc2ccccc2)c(NCCCN2CCCC2)c1` yielded a Natural log of inhibition constant (Ki in uM) in assay [1] of 3.78.

With `CN(C)CCNc1ccccc1Sc1ccc(Cl)cc1`, the Natural log of inhibition constant (Ki in uM) in assay [1] is 4.38.

`Cc1ccc(Sc2ccc(Cl)cc2NCCCN2CCN(C)CC2)cc1`: the Natural log of inhibition constant (Ki in uM) in assay [1] stood at 3.33.

Consider `CN1CCN(CCCNc2cc(Cl)ccc2Sc2ccccc2)CC1`, for which the Natural log of inhibition constant (Ki in uM) in assay [1] was determined as 3.3.

In assay [1], `CN(C)c1ccc(C(c2ccc(N(C)C)cc2)c2ccc(N(C)C)cc2)cc1` showed a Natural log of inhibition constant (Ki in uM) of 1.6.

In assay [1], `Clc1ccc(Sc2ccc(Cl)cc2NCCCN2CCCC2)cc1` gave a Natural log of inhibition constant (Ki in uM) of 4.06.

For the compound `O=C(/C=C/c1ccc(O)c(O)c1)NCCCNCCCCNCCCNC(=O)/C=C/c1ccc(O)c(O)c1`, the Natural log of inhibition constant (Ki in uM) in assay [1] is 2.77.

The compound `CN1CCN(CCNc2ccccc2Sc2ccc(Cl)cc2)CC1` showed a Natural log of inhibition constant (Ki in uM) in assay [1] of 4.38.

In the case of `Clc1ccc(C(c2ccccc2)N2CCNCC2)cc1` (stereo not drawn), the inhibition was 30% in assay [2], 0% in assay [3] and 40% in assay [4].

`Cc1ccc(Sc2ccccc2NCCCN2CCN(C)CC2)cc1`: the Natural log of inhibition constant (Ki in uM) in assay [1] was determined as 4.17.

On to `Cc1ccc(Sc2ccc(C)cc2NCCCN2CCN(C)CC2)cc1`, for which the Natural log of inhibition constant (Ki in uM) in assay [1] came to 4.38.

`COc1ccc(CCC(=O)NCCCNCCCCN)cc1` returned a Natural log of inhibition constant (Ki in uM) in assay [1] of 5.82.

Turning to `Cc1cc(-c2ccccc2)nnc1NCCN1CCOCC1`, the values for the inhibition in assay [2], in assay [3] and in assay [4] were 16%, 18% and 12%, respectively.

As to `NCCN(CCN)CCCNc1cc(Cl)ccc1Sc1ccccc1`, the Natural log of inhibition constant (Ki in uM) in assay [1] came to 1.5.

`CCN(CC)CCNc1cc(Cl)ccc1Sc1ccccc1` yielded a Natural log of inhibition constant (Ki in uM) in assay [1] of 6.21.

Compound `Clc1ccc(Sc2ccc(Cl)cc2NCCN2CCCCC2)cc1` came in with a Natural log of inhibition constant (Ki in uM) in assay [1] of 6.9.

Turning to `Clc1ccc(Sc2ccc(Cl)cc2NCCCN2CCCCC2)cc1`, the Natural log of inhibition constant (Ki in uM) in assay [1] was 4.09.

On to `NCCC1CCN(Cc2ccccc2)CC1`, for which the inhibition in assay [2], in assay [3] and in assay [4] was 0% in each case.

Take `CN1CCN(CCCNc2cc(Cl)ccc2Sc2ccc(F)cc2)CC1`: in assay [1], the Natural log of inhibition constant (Ki in uM) was found to be 4.74.

Regarding `CN1CCN(CCCNc2cc(Cl)ccc2Sc2cc(Cl)ccc2Cl)CC1`, the Natural log of inhibition constant (Ki in uM) in assay [1] was found to be 3.4.

`CC(=O)c1ccc(Sc2ccc(Cl)cc2NCCCN2CCN(C)CC2)cc1` gave a Natural log of inhibition constant (Ki in uM) in assay [1] of 2.94.

Take `CN1CCN(CCNc2cc(Cl)ccc2Sc2ccccc2)CC1`: in assay [1], the Natural log of inhibition constant (Ki in uM) was 3.68.

Compound `Cc1ccc(Sc2ccc(F)cc2)c(NCCCN2CCN(C)CC2)c1` came in with a Natural log of inhibition constant (Ki in uM) in assay [1] of 5.35.

In turn, `CN(C)CCNc1cc(Cl)ccc1Sc1ccc(Cl)cc1` displayed a Natural log of inhibition constant (Ki in uM) in assay [1] of 3.91.

With `Fc1ccc(C(CCCN2CCNCC2)c2ccc(F)cc2)cc1`, the inhibition is 9% in assay [2], 0% in assay [3] and 18% in assay [4].

With `N#Cc1ccc(C2NCCc3c2[nH]c2ccccc32)cc1` (stereo not drawn), the inhibition in assay [2], in assay [3] and in assay [4] was 0% each time.

Consider `CCN(CC)CCCNc1cc(Cl)ccc1Sc1ccccc1`, for which the Natural log of inhibition constant (Ki in uM) in assay [1] turned out to be 3.74.

As to `Cc1cccc(C)c1OCC(O)CN1CCNCC1` (stereo not drawn), the inhibition in assay [2] turned out to be 0%; in assay [3] it was 0%; in assay [4], 7%.

As to `NCCCNCCCNC1=C(c2c[nH]c3ccccc23)C(=O)NC1=O`, the Natural log of inhibition constant (Ki in uM) in assay [1] turned out to be 0.91.

Regarding `Clc1ccc(Sc2ccccc2NCCN2CCCC2)cc1`, the Natural log of inhibition constant (Ki in uM) in assay [1] was determined as 5.08.

`CNCCC=C1c2ccccc2CCc2ccccc21`: the results for the inhibition in assay [2], in assay [3] and in assay [4] were 0%, 0% and 25%, respectively.

Regarding `COc1ccc(/C=C/C(=O)N2CCCN(CCCCN)C2)cc1`, the Natural log of inhibition constant (Ki in uM) in assay [1] was determined as 5.01.

For the compound `CN1CCN(CCCCNc2ccccc2Sc2cccc(NCCCCCNc3cccc(Sc4ccccc4NCCCCN4CCN(C)CC4)c3)c2)CC1`, the Natural log of inhibition constant (Ki in uM) in assay [1] was 1.

In the case of `NCCc1ccc(Oc2ccccc2)cc1`, the inhibition in assay [2], in assay [3] and in assay [4] was 0% throughout.

In turn, `COc1ccc(/C=C/C(=O)NCCCCN2CCCN(C(=O)/C=C/c3ccc(OC)cc3)C2)cc1` came in with a Natural log of inhibition constant (Ki in uM) in assay [1] of 5.01.

Compound `Clc1ccc(Sc2ccccc2)c(NCCN2CCCCC2)c1` gave a Natural log of inhibition constant (Ki in uM) in assay [1] of 6.55.

For the compound `O=C(CCc1ccc(O)c(O)c1)NCCCCNCCCNC(=O)CCc1ccc(O)c(O)c1`, the Natural log of inhibition constant (Ki in uM) in assay [1] turned out to be 2.01.

For `Clc1ccc(Sc2ccccc2)c(NCCCN2CCCCC2)c1`, the Natural log of inhibition constant (Ki in uM) in assay [1] was 3.95.

`CCC(C)(C)c1ccc(OCCCCN)c(C(C)(C)CC)c1`: the inhibition in assay [2], in assay [3] and in assay [4] was 0% in each case.

With `NCCNCCCNc1cc(Cl)ccc1Sc1ccccc1`, the Natural log of inhibition constant (Ki in uM) in assay [1] was found to be 3.

In assay [1], `Clc1ccc(Sc2ccccc2)c(NCCN2CCCC2)c1` gave a Natural log of inhibition constant (Ki in uM) of 4.34.
